A short description of data set [1]: Relative binding affinity for purified estrogen receptor 1 (ER-alpha). In outline:
(§1)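 Incubated 3 h at 0°C with 2×10⁻⁹ M [3H]-estradiol plus nine competitor levels. Protamine sulfate separation, logit analysis of 50% displacement. RBA vs estradiol (100%); mean of at least two experiments.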

Data set [2] can be described thus: Partition coefficient (logP). The class given is physicochemical. To be noted: octanol/water. In outline: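 Reversed-phase HPLC on a C-8 column. Capacity factors k' extrapolated to 100% aqueous component to give k'w; logPo/w = 0.13418 + 0.98452 log k'w.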
Data set [3] addresses T1, Estrogen receptor (Homo sapiens) (UniProt P03372).
T1 sequence (whole entry): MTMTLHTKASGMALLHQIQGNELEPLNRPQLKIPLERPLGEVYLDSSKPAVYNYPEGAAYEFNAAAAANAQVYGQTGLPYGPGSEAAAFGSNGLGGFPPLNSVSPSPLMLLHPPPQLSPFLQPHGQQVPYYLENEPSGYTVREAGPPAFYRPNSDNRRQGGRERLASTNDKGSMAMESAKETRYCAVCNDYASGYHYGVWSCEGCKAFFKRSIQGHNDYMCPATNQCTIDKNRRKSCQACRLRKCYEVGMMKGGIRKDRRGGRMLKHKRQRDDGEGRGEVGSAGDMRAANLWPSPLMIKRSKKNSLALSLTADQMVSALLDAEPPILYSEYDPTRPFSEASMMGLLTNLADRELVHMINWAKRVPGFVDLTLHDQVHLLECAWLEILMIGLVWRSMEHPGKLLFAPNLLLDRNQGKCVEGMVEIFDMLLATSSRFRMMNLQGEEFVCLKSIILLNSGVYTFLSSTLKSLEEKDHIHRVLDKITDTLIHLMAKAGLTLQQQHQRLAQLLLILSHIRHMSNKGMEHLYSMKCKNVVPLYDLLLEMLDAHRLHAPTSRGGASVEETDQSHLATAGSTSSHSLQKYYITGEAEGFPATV
Nature of the data set: Relative binding affinity for estrogen receptor 1 (ER-alpha) of lamb uterine cytosol. The note with it: Ovis aries; target entry is the homologue from another species. In outline:
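Cytosol from frozen sheep (lamb) uteri in 0.05 M Tris-HCl, 0.25 M sucrose, 0.1% β-mercaptoethanol, pH 7.4. Incubated 3 h at 0°C with 2×10⁻⁹ M [6,7-3H]-estradiol and nine competitor concentrations. Bound and free separated by protamine sulfate precipitation. 50% displacement concentration from logit plot; RBA relative to estradiol = 100%; mean of at least two experiments.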

Data set [4] concerns the target Estrogen receptor beta (Homo sapiens) (UniProt Q92731). Briefly: Relative binding affinity for estrogen receptor 2 (ER-beta). In outline:
as §1

These results are taken from ChEMBL document CHEMBL1139535, “Modification of the estrogenic properties of diphenols by the incorporation of ferrocene. Generation of antiproliferative effects in vitro” (J Med Chem, 2005).

Estrogen receptor beta (Homo sapiens), sequence (Q92731 whole entry): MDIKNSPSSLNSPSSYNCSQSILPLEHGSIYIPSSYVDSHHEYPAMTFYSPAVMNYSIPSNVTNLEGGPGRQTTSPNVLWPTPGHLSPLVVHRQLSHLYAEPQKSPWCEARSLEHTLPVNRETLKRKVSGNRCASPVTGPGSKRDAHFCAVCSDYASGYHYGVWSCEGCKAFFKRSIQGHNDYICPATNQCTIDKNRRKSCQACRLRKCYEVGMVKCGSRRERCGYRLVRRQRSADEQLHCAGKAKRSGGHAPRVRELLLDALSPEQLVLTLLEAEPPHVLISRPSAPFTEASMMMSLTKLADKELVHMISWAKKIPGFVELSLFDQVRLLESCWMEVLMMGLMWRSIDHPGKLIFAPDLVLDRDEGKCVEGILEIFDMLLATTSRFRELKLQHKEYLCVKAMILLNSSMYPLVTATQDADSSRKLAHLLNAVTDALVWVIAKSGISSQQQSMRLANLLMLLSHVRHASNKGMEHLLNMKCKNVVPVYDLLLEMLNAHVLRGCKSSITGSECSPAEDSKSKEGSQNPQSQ

For `CCC(=C(c1ccc(O)cc1)c1ccc(O)cc1)c1ccccc1`, the values for the RBA in data set [1], in data set [3] and in data set [4] were 47.5%, 6.8% and 101%, respectively. For the same molecule, the logP (as a rule, the decadic logarithm of the partition coefficient of the neutral form, usually between octanol and water) in data set [2] was 4.4.
